# ChEMBL document CHEMBL1148399, “Total synthesis and antitubulin activity of c10 analogues of cryptophycin-24” (2004)
# Columns and labels:
# Type in all cases: functional
# [1] = test system: NCI/ADR-RES; assay: In vitro cytotoxicity against human MCF-7/Adr breast cancer cell line; settings: read-out: ED50 (the source's name)
# Outline: (§1)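 About 2000 cells/well plated in Dulbecco's MEM/F12 with 10% fetal calf serum. At 24 h the medium was replaced with fresh medium holding varying compound concentrations. After 72 h, proliferation was read by sulforhodamine B staining. ED50 is the concentration reducing cell proliferation by 50%.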
# [2] = test system: MCF7; assay: In vitro cytotoxicity against human MCF-7 cell line; settings: read-out: ED50 (the source's name); outline: as §1
# [3] = biological target: Tubulin alpha chain (Sus scrofa) (UniProt P02550); assay: In vitro effective concentration required to reduce the amount of microtubules assembly by tubulin assay
# Sequence of Tubulin alpha chain (Sus scrofa) (P02550 whole entry, looked up): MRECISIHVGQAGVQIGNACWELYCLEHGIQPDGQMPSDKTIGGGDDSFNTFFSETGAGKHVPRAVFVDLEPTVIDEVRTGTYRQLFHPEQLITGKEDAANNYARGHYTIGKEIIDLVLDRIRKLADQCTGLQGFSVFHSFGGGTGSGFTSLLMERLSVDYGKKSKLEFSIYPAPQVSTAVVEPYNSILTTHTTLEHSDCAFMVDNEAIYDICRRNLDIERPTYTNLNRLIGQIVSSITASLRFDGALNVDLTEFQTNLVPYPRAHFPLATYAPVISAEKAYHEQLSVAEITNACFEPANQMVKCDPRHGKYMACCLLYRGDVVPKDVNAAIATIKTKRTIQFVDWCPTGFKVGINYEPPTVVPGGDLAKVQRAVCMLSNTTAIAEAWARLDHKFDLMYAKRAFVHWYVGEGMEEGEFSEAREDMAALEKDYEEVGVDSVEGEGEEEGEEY
# Outline: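 Tubulin at 1.5 mg/mL was incubated with varying compound concentrations for 15 min at 37 °C in PEM buffer, pH 6.9 (0.1 M PIPES, 1 mM EGTA, 1 mM MgSO4), with 0.5 mM GTP and 8% DMSO. Microtubules were pelleted by centrifugation for 4 min at 37 °C and 50 000 rpm. Supernatant protein was measured by Bradford, and pellet protein derived from it. ED50 is the concentration reducing microtubules by 50%.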
# [4] = test system: KB; assay: In vitro cytotoxicity against human KB cancer cell line; settings: read-out: ED50 (the source's name)
# [5] = test system: CCRF-CEM; assay: In vitro cytotoxicity against human CEM cell line; settings: read-out: ED50 (the source's name)
SMILES,ED50 [3] [nM],EC50 [1] [nM],EC50 [2] [nM],EC50 [4] [nM],EC50 [5] [nM]
COc1ccc(C[C@H]2NC(=O)/C=C/C[C@@H]([C@H](C)[C@H]3O[C@@H]3c3ccccc3)OC(=O)[C@H](CC(C)C)OC(=O)[C@H](C)CNC2=O)cc1Cl [CRYPTOPHYCIN A],3400,0.018,0.009,,
CC(C)C[C@@H]1OC(=O)CCNC(=O)[C@@H](Cc2ccccc2)NC(=O)/C=C/C[C@@H]([C@H](C)[C@H]2O[C@@H]2c2ccccc2)OC1=O,13100,1.57,0.34,,
COc1ccc(C[C@H]2NC(=O)/C=C/C[C@@H]([C@H](C)[C@H]3O[C@@H]3c3ccccc3)OC(=O)[C@H](CC(C)C)OC(=O)CCNC2=O)cc1 [ARENASTATIN A],15800,0.25,0.13,0.005,0.183

# Second part, led by results:
ED50 [3] [nM],SMILES,EC50 [1] [nM],EC50 [2] [nM],EC50 [4] [nM],EC50 [5] [nM]
12600,CC(C)C[C@@H]1OC(=O)CCNC(=O)[C@@H](Cc2ccc(Cl)c(Cl)c2)NC(=O)/C=C/C[C@@H]([C@H](C)[C@H]2O[C@@H]2c2ccccc2)OC1=O,3.4,0.08,,
7200,CC(C)C[C@@H]1OC(=O)CCNC(=O)[C@@H](Cc2cccc(Cl)c2)NC(=O)/C=C/C[C@@H]([C@H](C)[C@H]2O[C@@H]2c2ccccc2)OC1=O,0.58,0.05,,
12500,CC(C)C[C@@H]1OC(=O)CCNC(=O)[C@@H](Cc2ccc(Cl)cc2)NC(=O)/C=C/C[C@@H]([C@H](C)[C@H]2O[C@@H]2c2ccccc2)OC1=O,0.66,0.12,,
